{
  "source": "paper PMC11215724",
  "about": "(Journal of Medicinal Chemistry, 2024)",
  "key": {"WM3248": {"system": "WM3248", "test": "Cell viability assay, WM3248 melanoma cell line", "format": "cell-based", "details": "WM3248 cells"}, "A375": {"system": "A375", "test": "Cell viability assay, A375 melanoma cell line", "format": "cell-based", "details": "A375 cells"}, "SKMel3": {"system": "SKMel3", "test": "Cell viability assay, SKMel3 melanoma cell line", "format": "cell-based", "details": "read-out: IC50 SKMel3; SKMel3 cells"}, "[1]": {"system": "SKM28, SKMel3, WM3248, A375, SW480", "test": "Cell viability assay, all five cancer cell lines together", "format": "cell-based"}, "[2]": {"details": "starting compounds; cited from earlier work"}, "Stability in DMSO": {"test": "Stability in DMSO", "format": "physicochemical"}, "Mouse pharmacokinetics": {"test": "Mouse pharmacokinetics", "format": "in vivo", "details": "single I.V. 3 mg/kg or P.O. 10 mg/kg", "procedure,_shortened": "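Single dose to mice, either intravenous at 3 mg/kg or oral at 10 mg/kg. Three animals per time point. Plasma concentration–time profiles were used for observed and calculated PK parameters. Animals were watched for treatment-related toxicological signs throughout.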"}, "Aggregation by NMR": {"test": "Aggregation by NMR", "format": "physicochemical", "details": "Tris buffer", "procedure,_shortened": "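Compound aggregation checked by WaterLOGSY in the NMR binding-assay buffer at three theoretical concentrations, with 200 μM 4-trifluoromethyl benzoic acid as internal reference. Solubility was checked in PBS and Tris buffer by ¹H 1D spectra. Data were processed with 2 Hz exponential line broadening before Fourier transformation.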"}},
  "data": [
    {"compound": "4-(1-Methyl-1H-imidazol-5-yl)-6-(piperidin-4-yl)-N-(3-(trifluoromethyl)phenyl)-1,3,5-triazin-2-amine [Compound 8]", "values": [
      {"measurement": "decrease of activity on WM3248 compared to 1", "setting": "WM3248", "value": "~10", "unit": "fold"},
      {"measurement": "effect on A375 (in words)", "setting": "A375", "value": "annihilating the effect on A375"},
      {"measurement": "IC50", "setting": "A375; read-out: IC50 A375", "value": "> 100", "unit": "µM"}
    ]},
    {"compound": "4-(Piperidin-4-yl)-6-(pyrrolidin-2-yl)-N-(3-(trifluoromethyl)phenyl)-1,3,5-triazin-2-amine [Compound 10]", "values": [
      {"measurement": "IC50", "setting": "SKMel3", "value": "> 100", "unit": "µM"},
      {"measurement": "antiproliferative activity in the cancer cell lines (in words)", "setting": "[1]", "value": "complete loss of activity"}
    ]},
    {"compound": "CN(C)c1cccc(Nc2cc(-c3ccccc3)nc(C3CCNCC3)n2)c1", "note": "[ARN22089]", "values": [
      {"measurement": "aggregation by NMR at 100 μM", "setting": "[2]", "value": "showed aggregation"}
    ]},
    {"compound": "FC(F)(F)c1cccc(Nc2cc(-c3ccccc3)nc(C3CCNCC3)n2)c1", "note": "[ARN25062]", "values": [
      {"measurement": "aggregation by NMR at 100 μM", "setting": "[2]", "value": "showed aggregation"}
    ]},
    {"compound": "FC(F)(F)c1cccc(Nc2nc(C3=CCNCC3)nc(-c3ccsc3)n2)c1", "note": "[Compound 11, 4-(1,2,3,6-Tetrahydropyridin-4-yl)-6-(thiophen-3-yl)-N-(3-(trifluoromethyl)phenyl)-1,3,5-triazin-2-amine]", "values": [
      {"measurement": "stability in DMSO", "setting": "Stability in DMSO", "value": "slight instability in DMSO"}
    ]},
    {"compound": "COc1ccc(Nc2nc(-c3ccccc3)cc(C3CCNCC3)n2)cc1OC", "note": "[Compound 15, N-(3,4-Dimethoxyphenyl)-4-phenyl-6-(piperidin-4-yl)pyrimidin-2-amine]", "values": [
      {"measurement": "tolerability during the PK studies", "setting": "Mouse pharmacokinetics", "value": "well tolerated by all animals"}
    ]},
    {"compound": "FC(F)(F)c1cc(Nc2nc(-c3ccccc3)cc(C3CCNCC3)n2)ccn1", "note": "[Compound 20, 4-Phenyl-6-(piperidin-4-yl)-N-(2-(trifluoromethyl)pyridin-4-yl)pyrimidin-2-amine]", "values": [
      {"measurement": "tolerability during the PK studies", "setting": "Mouse pharmacokinetics", "value": "well tolerated by all animals"}
    ]},
    {"compound": "Cn1ccc2ccc(Nc3cc(-c4ccccc4)nc(C4CCNCC4)n3)cc21", "note": "[Compound 25, 1-Methyl-N-(6-phenyl-2-(piperidin-4-yl)pyrimidin-4-yl)-1H-indol-6-amine]", "values": [
      {"measurement": "aggregation by NMR (50 μM)", "setting": "Aggregation by NMR", "value": "showed aggregation"}
    ]}
  ]
}
